In the library only some 1.8% were active in any assay of this set; here they are far more common.
CHRM4 antagonist: human M4 muscarinic receptor antagonists, primary screen, CHO cells, Fluo-8 calcium fluorescence | CHO-hM4 cells, ACh EC80 | hit rate 0.73% among 360,000 | Muscarinic acetylcholine receptor M4 (Homo sapiens), P08173 | inhibition, % at 3 µM | AID 624125, 2012;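 active = inhibition above its plate's cutoff, the mean inhibition of sample wells plus 3 SD, cut at about 27% in these data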;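 also: 0% = acetylcholine EC80 with DMSO and 100% = DMSO without agonist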
Target sequence (P08173 whole entry, looked up): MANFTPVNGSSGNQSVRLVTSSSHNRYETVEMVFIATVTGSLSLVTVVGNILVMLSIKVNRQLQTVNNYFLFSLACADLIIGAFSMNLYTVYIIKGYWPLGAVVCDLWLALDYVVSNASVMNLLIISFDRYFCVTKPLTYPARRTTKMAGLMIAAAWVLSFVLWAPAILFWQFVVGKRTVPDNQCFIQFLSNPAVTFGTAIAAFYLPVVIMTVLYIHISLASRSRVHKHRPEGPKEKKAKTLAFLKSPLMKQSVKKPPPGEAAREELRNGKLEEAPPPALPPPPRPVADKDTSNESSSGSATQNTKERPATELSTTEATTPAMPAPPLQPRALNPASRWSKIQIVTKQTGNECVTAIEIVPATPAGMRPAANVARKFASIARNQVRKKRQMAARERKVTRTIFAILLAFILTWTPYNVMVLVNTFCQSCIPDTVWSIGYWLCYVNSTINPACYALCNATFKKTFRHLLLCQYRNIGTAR
M5 PAM: human M5 muscarinic receptor positive allosteric modulators, primary screen, CHO-K1 cells, Fluo-8 calcium fluorescence | hit rate 0.3% among 360,000 | CHO-K1 hM5, ACh EC20 PAM; 0% = ACh EC20, 100% = ACh EC100 | activation, % at 3 µM | Muscarinic acetylcholine receptor M5 (Homo sapiens), P08912;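 active = activation above the run cutoff, the mean activation of all test compounds plus 3 SD, cut at about 18% in these data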
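system = human M5 receptor in CHO-K1 cells | compound = one concentration, 3 µM final (nominal) | schedule = Post-acetylcholine fluorescence recording 140 s | signal = Fluo-8 calcium dye fluorescence, kinetic read | benchmarks = low control EC20 acetylcholine (0%), high control EC100 acetylcholine (100%) | repeats = singlicate, one well per test compound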
M4 ag: human M4 muscarinic receptor agonists, primary screen, CHO-K1 cells, Fluo-8 calcium fluorescence; Muscarinic acetylcholine receptor M4 (Homo sapiens), P08173; CHO-K1 hM4/Gqi5; vehicle 0%, full acetylcholine response 100%; activation, % at 3 µM; hit rate 0.14% among 360,000;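 active = activation above the run mean over all test wells plus 3 SD, cut at about 32% in these data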;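 also: peak over basal fluorescence ratio per well then scaled between controls; 0% = DMSO wells and 100% = acetylcholine at EC100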
CHRM4 PAM: human M4 muscarinic receptor positive allosteric modulators, primary screen, CHO-K1 cells, Fluo-8 calcium fluorescence; CHO-K1 hM4/Gqi5, ACh EC20; 0% = ACh EC20, 100% = maximal ACh; activation, % at 3 µM; hit rate 0.4% among 360,000;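 active = activation above its plate's cutoff, the mean activation of sample wells plus 3 SD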
M5 ag: human M5 muscarinic receptor agonists, primary screen, CHO-K1 cells, Fluo-8 calcium fluorescence | Muscarinic acetylcholine receptor M5 (Homo sapiens), P08912 | CHO-K1 hM5 cells; 0% DMSO wells, 100% maximal acetylcholine response | activation, % at 3 µM | hit rate 0.19% among 360,000 | AID 624037, 2012;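 active = activation above the run's mean over test compounds plus 3 SD, cut at about 23% in these data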;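 also: signal is peak over basal fluorescence ratio across the kinetic read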
M5 antag: human M5 muscarinic receptor antagonists, primary screen, CHO cells, Fluo-8 calcium fluorescence. hit rate 0.59% among 360,000. Muscarinic acetylcholine receptor M5 (Homo sapiens), P08912. CHO-hM5 cells, ACh EC80. inhibition, % at 3 µM;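 active = inhibition above a per-plate cutoff, the mean of that plate's test compounds plus 3 SD, cut at about 27% in these data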;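 also: 0% = acetylcholine EC80 with DMSO and 100% = DMSO without agonist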
* hit, by the source's call; ! = a repeat was not active.

SMILES | CHRM4 antagonist | M5 PAM | M4 ag | CHRM4 PAM | M5 ag | M5 antag
CCCn1c(SCC(=O)NC2CC2)nnc1-c1ccccn1 | -1 | 4 | 0 | 1 | -3 | 4
CC(C)NC(=O)N1c2ccccc2Sc2ccccc21 | 21 | -7 | -1 | -14 | -10 | 7
CC(C)c1cccc(-c2csc(C(C)(O)c3ccncc3)n2)c1 (configuration not stated) | 11 | -12 | 4 | -1 | 2 | 17
CCn1c(=O)c2cc(C(=O)NCCN3CCOCC3)sc2c2ccccc21 | 76* | -13 | 3 | -17 | 0 | 7
CCOC(=O)CCc1c(C)c2ccc(OC3CCCCC3=O)cc2oc1=O (configuration not stated) | 34* | -6 | 2 | -8 | -1 | 13
CN1CCc2nc3ccc(Cl)cc3c(-c3ccccc3Cl)c2C1 | 70* | -18 | 0 | -17 | -8 | 66*
OC(C#CCN1CCCC1)(c1ccccc1)c1cccc(F)c1 (configuration not stated) | 94* | -19 | 2 | -16 | -8 | 98*
COc1ccc(CNS(=O)(=O)c2ccc3c(c2)N(C)CCO3)cc1 | 2 | -11 | 8 | -4 | -3 | 29*
COc1ccc(-c2ccc(CN3C(CC(C)C)C(=O)N(Cc4cn(CCC5OCCCO5)nn4)CCS3(=O)=O)cc2)cc1OC (configuration not stated) | -4 | -5 | 22 | -7 | 3 | 4
COC(=O)C1=C(C)NC2=C(C(=O)C(C(=O)OC)C(c3ccc(OC)cc3)C2)C1c1ccccn1 (configuration not stated) | -19 | 37* | 5 | -2 | -2 | 3
O=C(COc1ccccc1)NC1CCCCC1 | 0 | -3 | 1 | 10 | -1 | 3
C=CC[C@H](CC(=O)NCCO)C(=O)NCCOC(=O)[C@@H](CC=C)Cc1ccc(F)cc1 | -6 | -2 | 0 | 7 | 0 | 15
COc1cc(CCC(=O)NCc2ccc3c(c2)OCO3)cc(OC)c1OC | -2 | 5 | 1 | 4 | -3 | 6
COc1ccc(-c2noc(CCC(=O)NCC3CCCO3)n2)cc1OC (configuration not stated) | 27* | -4 | 0 | -6 | -4 | 16
O=C(Nc1ccc(S(=O)(=O)N2CCCC2)cc1)c1ccc(CN2CCc3ccccc3C2)cc1 | 32* | -13 | 14 | -15 | 2 | 18
Clc1ccc(OCc2nc(-c3ccccn3)no2)c(Br)c1 | -12 | -9 | 0 | -8 | -1 | 1
CCn1c(COc2ccc3ccccc3c2C)nnc1SCC(=O)Nc1cccc(C(=O)O)c1 | -9 | 8 | 0 | 25* | -1 | 2
Cc1nc2ccccc2cc1OCc1ccccc1 | 6 | -14 | 6 | -10 | 2 | 24
CC(C)(C)c1ccc(-c2cn(-c3ccc(Br)cc3)c3[n+]2CCCS3)cc1 | 50* | -20 | 3 | -19 | -11 | 58*
Cc1cccc(NC(=O)CCCN2C(=O)C3CC=CCC3C2=O)c1 (configuration not stated) | 0 | -2 | 0 | 1 | -4 | 7
COC(=O)C1CCN(Cc2c(C(=O)N3C[C@@H](C)O[C@@H](C)C3)nc3ccc(Cl)cn23)CC1 | -8 | 19* | 0 | 12 | -2 | -18
CC/C(CC(C)(C)c1ccccc1)=N\O | 7 | 3 | 0 | -5 | -2 | 0
Cc1ccc(S(=O)(=O)Nc2ccc(N3CCCCC3)cc2)cc1 | 0 | -5 | 1 | 0 | -2 | -13
Cn1c(SCC(N)=O)nnc1C1CCN(S(=O)(=O)c2ccccc2C(F)(F)F)CC1 | -6 | 7 | 1 | 5 | -4 | 2

Screening data from PubChem BioAssay.
